The results in this text go back to ChEMBL document CHEMBL4840368, “Structure-activity relationship and molecular modelling studies of quinazolinedione derivatives MMV665916 as potential antimalarial agent” (Bioorg Med Chem, 2021).

Molecules are shown by their SMILES. A value given as a limit tells only on which side of the number the result lay.

For data set [1], the system named is Plasmodium falciparum. Put plainly: Antimalarial activity against chloroquine-resistant Plasmodium falciparum FcB1(CQR)Colombia assessed as parasite growth inhibition at 20 uM relative to control. Format: functional. In outline:
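Single-point screen at 20 μM against erythrocytic stages of chloroquine-resistant P. falciparum FcB1 (Columbia) in culture. Read-out is percent parasite growth inhibition.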

Data set [2] deals with Plasmodium falciparum. Put plainly: Antimalarial activity against chloroquine-resistant Plasmodium falciparum FcB1(CQR)Colombia assessed as parasite growth inhibition. The class given is functional, organism-based. The gist of the method:
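Erythrocytic-stage growth inhibition in culture of chloroquine-resistant P. falciparum FcB1 (Columbia). EC50 comes from a 10-point dose-response, run only for compounds above a 60% inhibition cut-off in the 20 μM single-point screen. Values are means of at least two experiments.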

The nature of data set [3]: Selectivity index, ratio of IC50 for human AB943 cells to IC50 for Antimalarial activity against chloroquine-resistant Plasmodium falciparum FcB1(CQR)Colombia. The class given is toxicity. The following applies: read-out: Selectivity Index.
The nature of data set [4]: Cytotoxicity against human AB943 cells. Format: cell-based.
Data set [5] relates to Plasmodium falciparum. Put plainly: Antiplasmodial activity against Plasmodium falciparum Dd2. The class given is functional, organism-based.
Data set [6] concerns Plasmodium berghei. Put plainly: Antiplasmodial activity against Plasmodium berghei at 5 uM. The class given is functional.
The nature of data set [7]: Cmax in mouse at 140 micromol/kg, po. The class given is ADME. Also noted: route oral, dose 140 µmol/kg. The following applies: in vivo, 140 µmol/kg.
A further data set addresses hERG (KCNH2) (Homo sapiens, UniProt Q12809). Put plainly: Inhibition of human ERG at 11 uM.
The nature of data set [8]: MRT (0 to 7 hrs) in mouse at 140 micromol/kg, po. Format: ADME. The conditions noted are these: in vivo, dose 140 µmol/kg.
The test system of data set [9] is Plasmodium falciparum. The data set can be described thus: Antiplasmodial activity against Plasmodium falciparum W2. The class given is functional, organism-based.
Data set [10] can be described thus: AUC (0 to 7 hrs) in mouse at 140 micromol/kg, po. The class given is ADME. Further details: time < 7 hr, route oral, dose 140 µmol/kg. The conditions noted are these: in vivo, 140 µmol/kg.
Data set [11] in a line: Kinetic solubility of compound at pH 7.4. Format: physicochemical. The conditions noted are these: buffer.
For data set [12], the system named is Plasmodium falciparum. The data set can be described thus: Antiplasmodial activity against Plasmodium falciparum K1. Format: functional, organism-based.
Data set [13] relates to Plasmodium berghei. The data set can be described thus: Antiplasmodial activity against luciferase expressing Plasmodium berghei. The class given is functional, organism-based.
For data set [14], the system named is Plasmodium falciparum. Put plainly: Antiplasmodial activity against Plasmodium falciparum 3D7. The class given is functional, organism-based.
Data set [15] can be described thus: Tmax in mouse at 140 micromol/kg, po. Format: ADME. The following applies: in vivo, dose 140 µmol/kg.
Data set [16] deals with Plasmodium falciparum. Put plainly: Antiplasmodial activity against Plasmodium falciparum FCR3. The class given is functional, organism-based.
Data set [17] can be described thus: Plasma protein binding in human. Format: ADME, cell-free. The conditions noted are these: read-out: PPB.

In general, inhibition refers to the percentage by which the read-out fell short of the control. By EC50 is commonly meant the concentration at which the effect is half-maximal. One may read the IC50 as the concentration at which inhibition is half-maximal. A higher IC50 goes with weaker potency in that assay. As usually defined, the Cmax is the highest concentration seen after dosing. The term MRT last denotes a mean duration of stay, worked out from the concentration-time curve. A word on the AUC(0-t): it is the area under the concentration-time curve up to a stated or last time point. The term Tmax denotes the time from dosing to the highest level.

Chain of hERG (KCNH2) (Q12809 whole entry): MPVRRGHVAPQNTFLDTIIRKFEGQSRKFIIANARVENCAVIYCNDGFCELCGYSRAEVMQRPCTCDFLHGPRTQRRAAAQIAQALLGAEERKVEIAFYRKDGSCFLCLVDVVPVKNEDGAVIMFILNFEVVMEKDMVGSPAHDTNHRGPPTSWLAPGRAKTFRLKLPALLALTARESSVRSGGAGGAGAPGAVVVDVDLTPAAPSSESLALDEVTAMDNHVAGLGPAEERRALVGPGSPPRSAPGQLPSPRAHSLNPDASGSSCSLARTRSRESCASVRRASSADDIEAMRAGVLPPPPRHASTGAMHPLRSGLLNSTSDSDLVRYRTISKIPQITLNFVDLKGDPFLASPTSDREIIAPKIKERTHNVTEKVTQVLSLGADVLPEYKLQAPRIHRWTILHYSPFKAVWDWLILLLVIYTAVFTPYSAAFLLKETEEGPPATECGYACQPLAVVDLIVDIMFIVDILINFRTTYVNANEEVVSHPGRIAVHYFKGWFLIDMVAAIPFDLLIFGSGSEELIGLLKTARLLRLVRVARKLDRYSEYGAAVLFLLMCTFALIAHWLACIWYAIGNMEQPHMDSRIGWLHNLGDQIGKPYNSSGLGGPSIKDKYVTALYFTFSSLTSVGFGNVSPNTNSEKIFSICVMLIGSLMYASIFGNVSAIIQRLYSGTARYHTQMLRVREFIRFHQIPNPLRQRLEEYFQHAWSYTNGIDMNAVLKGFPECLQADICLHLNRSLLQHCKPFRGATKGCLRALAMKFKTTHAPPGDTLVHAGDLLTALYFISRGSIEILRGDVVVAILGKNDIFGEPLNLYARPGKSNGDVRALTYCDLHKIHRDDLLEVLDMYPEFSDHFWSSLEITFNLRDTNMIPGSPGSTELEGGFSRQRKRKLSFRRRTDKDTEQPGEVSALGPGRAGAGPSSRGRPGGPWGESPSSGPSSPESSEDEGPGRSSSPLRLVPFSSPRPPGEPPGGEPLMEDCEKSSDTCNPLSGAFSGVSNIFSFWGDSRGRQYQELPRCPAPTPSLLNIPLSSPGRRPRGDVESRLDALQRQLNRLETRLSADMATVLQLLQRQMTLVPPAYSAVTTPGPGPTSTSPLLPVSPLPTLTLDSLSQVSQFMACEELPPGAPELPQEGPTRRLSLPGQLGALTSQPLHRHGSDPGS

As to `O=C(CCn1c(=O)[nH]c2ccccc2c1=O)NCc1ccccc1OC(F)F`, in the data set on Plasmodium falciparum [1], the inhibition at 20 µM was 63.8%. Also, in the data set with Plasmodium falciparum [2], the EC50 was 32 µM.
`COc1ccccc1Cn1cc(CCn2c(=O)[nH]c3ccccc3c2=O)nn1`: the inhibition at 20 µM with Plasmodium falciparum [1] is 68.8%.
As for `COc1ccccc1CCNC(=O)CCn1c(=O)[nH]c2ccccc2c1=O`, the concentration for a half-maximal effect (EC50) with Plasmodium falciparum [2] came out at 10.1 µM.
Regarding `CC(C)CCNC(=O)CCn1c(=O)[nH]c2ccccc2c1=O`, the concentration for a half-maximal effect (EC50) in the data set with Plasmodium falciparum [2] was over 25 µM.
In the case of `COc1ccccc1CNC(=O)CCn1c(=O)[nH]c2ccc(Br)cc2c1=O`, the inhibition at 20 µM in the data set on Plasmodium falciparum [1] amounted to 59.8%.
Regarding `COc1cc(F)ccc1CNC(=O)CCn1c(=O)[nH]c2ccccc2c1=O`, the inhibition at 20 µM with Plasmodium falciparum [1] was 74.8%. Moreover, the selectivity ratio in data set [3] is over 20. In [4], this molecule came in with an IC50 of over 100 µM. Further, in the data set with Plasmodium falciparum [2], the concentration for a half-maximal effect (EC50) was determined as 5 µM.
Consider `CCOc1ccccc1CNC(=O)CCn1c(=O)[nH]c2ccccc2c1=O`, for which the inhibition at 20 µM in the data set with Plasmodium falciparum [1] is 84.7%. In addition, in data set [3], the selectivity ratio was over 18.2. The same molecule gave a concentration for half-maximal inhibition (IC50) in data set [4] of over 100 µM. The EC50 with Plasmodium falciparum [2] stood at 5.5 µM.
Take `COc1ccccc1Cn1cc(Cn2c(=O)[nH]c3ccccc3c2=O)nn1`: the inhibition at 20 µM with Plasmodium falciparum [1] was 30.5%.
On the same count and under the same terms, under `O=C(CCn1c(=O)[nH]c2ccccc2c1=O)N1CCc2ccccc2C1` stands 30.6%; under `Cn1nccc1CNC(=O)CCn1c(=O)[nH]c2ccccc2c1=O`, 19.9%.
Still for that read-out and setting: under `COc1ccccc1NC(=O)CCn1c(=O)[nH]c2ccccc2c1=O` stands 53.1%.
Consider `O=C(CCn1c(=O)[nH]c2ccccc2c1=O)NCc1ccccc1Cl`, for which, in the data set on Plasmodium falciparum [1], the inhibition at 20 µM was 56%. Moreover, the EC50 in the data set on Plasmodium falciparum [2] stood at 37.5 µM.
Turning to `COc1ccccc1CNS(=O)(=O)CCn1c(=O)[nH]c2ccccc2c1=O`, the inhibition at 20 µM in the data set on Plasmodium falciparum [1] came to 21.7%.
On the same count and under the same terms, under `COc1ccccc1CNC(=O)CCn1c(=O)[nH]c2cc(F)c(F)cc2c1=O` stands 40.5%.
Regarding `COc1cc(F)c(F)cc1CNC(=O)CCn1c(=O)[nH]c2ccccc2c1=O`, the inhibition at 20 µM with Plasmodium falciparum [1] was found to be 68.3%. For the same molecule, the concentration giving a half-maximal response (EC50) in the data set on Plasmodium falciparum [2] was 11.3 µM.
For the molecule `COc1ccccc1CNC(=O)CCn1c(=O)[nH]c2ccc(F)cc2c1=O`, the inhibition at 20 µM in the data set with Plasmodium falciparum [1] amounted to 65.4%. The EC50 in the data set on Plasmodium falciparum [2] was 20 µM.
On to `CC(C)CCNC(=O)CCCn1c(=O)[nH]c2ccccc2c1=O`, for which, in the data set with Plasmodium falciparum [2], the concentration giving a half-maximal response (EC50) was over 25 µM.
Same read-out and setting: under `COc1ccccc1CNC(=O)CCCn1c(=O)[nH]c2ccccc2c1=O` stands 16.9 µM.
For the molecule `O=C(CCCn1c(=O)[nH]c2ccccc2c1=O)NC1CCCC1`, in the data set with Plasmodium falciparum [1], the inhibition at 20 µM was found to be 21.3%.
As to `COc1ccccc1CN(C)C(=O)CCn1c(=O)[nH]c2ccccc2c1=O`, the inhibition at 20 µM in the data set on Plasmodium falciparum [1] amounted to 41.8%.
`O=C(CCn1c(=O)[nH]c2ccccc2c1=O)NCc1ccccc1OC(F)(F)F`: the inhibition at 20 µM in the data set on Plasmodium falciparum [1] amounted to 72.5%. Moreover, in [3], the selectivity ratio was over 14.7. This molecule showed a concentration for half-maximal inhibition (IC50) in data set [4] of over 100 µM. Also, in the data set with Plasmodium falciparum [2], the EC50 stood at 6.8 µM.
As for `COc1ccccc1CCNC(=O)CCCn1c(=O)[nH]c2ccccc2c1=O`, the EC50 in the data set with Plasmodium falciparum [2] came to 7.7 µM.
`O=C(CCn1c(=O)[nH]c2ccccc2c1=O)NCc1ccccc1O`: the inhibition at 20 µM with Plasmodium falciparum [1] stood at 17.1%.
For the molecule `COc1ccccc1CNC(=O)CCn1c(=O)[nH]c2ncccc2c1=O`, the inhibition at 20 µM in the data set with Plasmodium falciparum [1] is 52.4%.
On the same count and under the same terms, under `O=C(CCn1c(=O)[nH]c2ccccc2c1=O)NCc1nc2ccccc2[nH]1` stands 38.1%; under `O=C(CCn1c(=O)[nH]c2ccccc2c1=O)NC1CCCC1`, 32.9%.
Still for that read-out and setting: under `COc1ccc(CNC(=O)CCn2c(=O)[nH]c3ccccc3c2=O)c(OC)c1` stands 28%.
In the case of `COc1ccccc1CNC(=O)CCn1c(=O)[nH]c2ccccc2c1=O`, the half-maximal effective concentration (EC50) in the data set with Plasmodium falciparum [5] came out at 0.07 µM; with Plasmodium falciparum [9], 0.07 µM; in the data set with Plasmodium falciparum [12] it was 0.07 µM; with Plasmodium falciparum [14], 0.07 µM; with Plasmodium falciparum [16] it was 0.07 µM; in the data set on Plasmodium falciparum [2], 0.4 µM. In the data set on Plasmodium berghei [6], this molecule came in with an Activity of 23%. This molecule came in with a Cmax in data set [7] of 0.0213 µM. Also, testing at 11 µM at hERG (KCNH2) gave an inhibition of 19%. In addition, the mean residence time (MRT last) in [8] is 3.01 h. In data set [10], this molecule returned an AUC(0-t) at 7 h of 72.9 nM·h. For the same molecule, the selectivity ratio in data set [3] is over 250. Also, the IC50 in [4] is over 100 µM; with Plasmodium berghei [13] it was 0.044 µM. The Kinetic_solubility entry in data set [11] is given as “Insoluble”. Besides, in data set [15], the Tmax is 0.25 h. Also, the fraction unbound in data set [17] is under 0.05.
On to `COc1ccccc1CNC(=O)CCn1c(=O)[nH]c2ccsc2c1=O`, for which the EC50 with Plasmodium falciparum [5], with Plasmodium falciparum [9], with Plasmodium falciparum [12], with Plasmodium falciparum [14] and in the data set with Plasmodium falciparum [16] was 0.07 µM throughout. For the same molecule, in the data set on Plasmodium berghei [6], the Activity is listed as 27%. This molecule displayed an inhibition at 11 µM against hERG (KCNH2) of 5%. Also, the Kinetic_solubility entry in data set [11] is reported as “Soluble”. 0.056 µM corresponded to half-maximal inhibition in the data set with Plasmodium berghei [13] (IC50). The fraction unbound in [17] is over 0.05.
